According to ChEMBL document CHEMBL4371064, “Erythrofordins D and E, two new cassaine-type diterpenes from Erythrophleum suaveolens” (2019):

Columns and labels:
Type in all cases: functional
CCRF-CEM = assay: Growth inhibition of human CCRF-CEM cells incubated for 48 hrs by sulforhodamine B assay
Outline: (§1)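 Run in the NCI-60 human tumour cell line panel with dose-response testing. GI50 was determined for each cell line from its dose-response data.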

HL-60(TB) = assay: Growth inhibition of human HL-60(TB) cells incubated for 48 hrs by sulforhodamine B assay; details: HL-60, 48 h
Outline: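 Run within the NCI-60 human tumour cell line panel as a dose-response screen. For each cell line the readouts are GI50, TGI and LC50. Per-line log values also feed a mean-graph analysis, in which the arithmetic mean of the log values across all lines is subtracted from each line's log value.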

RPMI-8226 = assay: Growth inhibition of human RPMI8226 cells incubated for 48 hrs by sulforhodamine B assay; details: RPMI-8226, 48 h; outline: as §1
HOP-62 = assay: Growth inhibition of human HOP62 cells incubated for 48 hrs by sulforhodamine B assay; details: HOP-62, 48 h; outline: as §1
NCI-H226 = assay: Growth inhibition of human NCI-H226 cells incubated for 48 hrs by sulforhodamine B assay; details: NCI-H226, 48 h; outline: as §1
NCI-H322M = assay: Growth inhibition of human NCI-H322M cells incubated for 48 hrs by sulforhodamine B assay; outline: as §1
COLO 205 = assay: Growth inhibition of human COLO205 cells incubated for 48 hrs by sulforhodamine B assay; details: COLO 205, 48 h; outline: as §1
HCC 2998 = assay: Growth inhibition of human HCC2998 cells incubated for 48 hrs by sulforhodamine B assay; details: HCC 2998, 48 h; outline: as §1
HT-29 = assay: Growth inhibition of human HT-29 cells incubated for 48 hrs by sulforhodamine B assay; details: HT-29, 48 h; outline: as §1
SNB-19 = assay: Growth inhibition of human SNB19 cells incubated for 48 hrs by sulforhodamine B assay; details: SNB-19, 48 h; outline: as §1
SNB-75 = assay: Growth inhibition of human SNB75 cells incubated for 48 hrs by sulforhodamine B assay; details: SNB-75, 48 h; outline: as §1
LOX IMVI = assay: Growth inhibition of human LOXIMVI cells incubated for 48 hrs by sulforhodamine B assay; outline: as §1
Malme-3M = assay: Growth inhibition of human MALME-3M cells incubated for 48 hrs by sulforhodamine B assay; outline: as §1
M14 = assay: Growth inhibition of human M14 cells incubated for 48 hrs by sulforhodamine B assay; details: M14, 48 h; outline: as §1
SK-MEL-2 = assay: Growth inhibition of human SK-MEL-2 cells incubated for 48 hrs by sulforhodamine B assay; details: SK-MEL-2, 48 h; outline: as §1
UACC-257 = assay: Growth inhibition of human UACC257 cells incubated for 48 hrs by sulforhodamine B assay; details: UACC-257, 48 h
Outline: (§2)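 Tested in the NCI 60-human-tumour-cell-line screen using the five-dose format. GI₅₀ was derived from each cell line's dose-response. TGI and LC₅₀ were derived from the same dose-response data.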

UACC-62 = assay: Growth inhibition of human UACC62 cells incubated for 48 hrs by sulforhodamine B assay; details: UACC-62, 48 h; outline: as §2
IGROV-1 = assay: Growth inhibition of human IGROV1 cells incubated for 48 hrs by sulforhodamine B assay; details: IGROV-1, 48 h; outline: as §1
OVCAR-3 = assay: Growth inhibition of human OVCAR3 cells incubated for 48 hrs by sulforhodamine B assay; details: OVCAR-3, 48 h; outline: as §1
OVCAR-4 = assay: Growth inhibition of human OVCAR4 cells incubated for 48 hrs by sulforhodamine B assay; details: OVCAR-4, 48 h; outline: as §1
786-0 = assay: Growth inhibition of human 786-0 cells incubated for 48 hrs by sulforhodamine B assay; details: 786-0, 48 h; outline: as §1
ACHN = assay: Growth inhibition of human ACHN cells incubated for 48 hrs by sulforhodamine B assay; outline: as §1
TK-10 = assay: Growth inhibition of human TK10 cells incubated for 48 hrs by sulforhodamine B assay; details: TK-10, 48 h; outline: as §2
DU-145 = assay: Growth inhibition of human DU145 cells incubated for 48 hrs by sulforhodamine B assay; details: DU-145, 48 h; outline: as §1
MCF7 = assay: Growth inhibition of human MCF7 cells incubated for 48 hrs by sulforhodamine B assay; details: MCF7, 48 h; outline: as §1
MDA-MB-231 = assay: Growth inhibition of human MDA-MB-231 cells incubated for 48 hrs by sulforhodamine B assay; details: MDA-MB-231, 48 h; outline: as §1
BT-549 = assay: Growth inhibition of human BT549 cells incubated for 48 hrs by sulforhodamine B assay; details: BT-549, 48 h; outline: as §1
T47D = assay: Growth inhibition of human T47D cells incubated for 48 hrs by sulforhodamine B assay; outline: as §2
MDA-MB-468 = assay: Growth inhibition of human MDA-MB-468 cells incubated for 48 hrs by sulforhodamine B assay; details: MDA-MB-468, 48 h; outline: as §1
[1] = read-out: pLC50 (the source's name) (converted)

SMILES: COC(=O)/C=C1\CC[C@H]2[C@@H](CC(=O)[C@H]3C(C)(C)C(=O)CC[C@]23C)[C@H]1C
- GI50 (CCRF-CEM): 708 nM
- LC50 (CCRF-CEM): > 34700 nM
- TGI (CCRF-CEM; read-out: pTGI (converted)): 2290 nM
- GI50 (HL-60(TB)): 977 nM
- LC50 (HL-60(TB)): > 34700 nM
- TGI (HL-60(TB); read-out: pTGI (converted)): 2750 nM
- GI50 (RPMI-8226): 1290 nM
- LC50 (RPMI-8226): > 34700 nM
- TGI (RPMI-8226; read-out: pTGI (converted)): 22400 nM
- GI50 (HOP-62): 550 nM
- CC50 (HOP-62; [1]): 2630 nM
- TGI (HOP-62; read-out: pTGI (converted)): 1200 nM
- GI50 (NCI-H226): 617 nM
- LC50 (NCI-H226): 2630 nM
- TGI (NCI-H226; read-out: pTGI (converted)): 1290 nM
- GI50 (NCI-H322M): 813 nM
- LC50 (NCI-H322M): 27500 nM
- TGI (NCI-H322M; read-out: pTGI (converted)): 2510 nM
- GI50 (COLO 205): 1230 nM
- LC50 (COLO 205): > 34700 nM
- TGI (COLO 205; read-out: pTGI (converted)): 5370 nM
- GI50 (HCC 2998): 1450 nM
- LC50 (HCC 2998): > 34700 nM
- TGI (HCC 2998; read-out: pTGI (converted)): 8130 nM
- GI50 (HT-29): 955 nM
- CC50 (HT-29; [1]): 12900 nM
- TGI (HT-29; read-out: pTGI (converted)): 2450 nM
- GI50 (SNB-19): 1200 nM
- LC50 (SNB-19): 12900 nM
- TGI (SNB-19; read-out: pTGI (converted)): 4470 nM
- GI50 (SNB-75): 550 nM
- LC50 (concentration killing 50% of cells) (SNB-75): 2630 nM
- TGI (SNB-75; read-out: pTGI (converted)): 1200 nM
- GI50 (LOX IMVI): 692 nM
- LC50 (LOX IMVI): 5250 nM
- TGI (LOX IMVI; read-out: pTGI (converted)): 1660 nM
- GI50 (Malme-3M): 724 nM
- LC50 (Malme-3M): 6920 nM
- TGI (Malme-3M; read-out: pTGI (converted)): 1660 nM
- GI50 (M14): 1150 nM
- LC50 (M14): 20000 nM
- TGI (M14; read-out: pTGI (converted)): 4270 nM
- GI50 (SK-MEL-2): 1050 nM
- LC50 (concentration killing 50% of cells) (SK-MEL-2): > 34700 nM
- TGI (SK-MEL-2; read-out: pTGI (converted)): 4470 nM
- GI50 (UACC-257): 891 nM
- LC50 (UACC-257): 18600 nM
- TGI (UACC-257; read-out: pTGI (converted)): 2450 nM
- GI50 (UACC-62): 832 nM
- LC50 (UACC-62): 11500 nM
- TGI (UACC-62; read-out: pTGI (converted)): 2290 nM
- GI50 (IGROV-1): 1290 nM
- LC50 (IGROV-1): > 34700 nM
- TGI (IGROV-1; read-out: pTGI (converted)): 7590 nM
- GI50 (OVCAR-3): 661 nM
- LC50 (OVCAR-3): 2510 nM
- TGI (OVCAR-3; read-out: pTGI (converted)): 1290 nM
- GI50 (OVCAR-4): 676 nM
- LC50 (OVCAR-4): 5750 nM
- TGI (OVCAR-4; read-out: pTGI (converted)): 1620 nM
- GI50 (786-0): 676 nM
- LC50 (786-0): 3160 nM
- TGI (786-0; read-out: pTGI (converted)): 1450 nM
- GI50 (ACHN): 162 nM
- LC50 (ACHN): 1860 nM
- TGI (ACHN; read-out: pTGI (converted)): 617 nM
- GI50 (TK-10): 794 nM
- LC50 (lethal concentration killing 50% of cells) (TK-10): 14800 nM
- TGI (TK-10; read-out: pTGI (converted)): 2400 nM
- GI50 (DU-145): 575 nM
- LC50 (concentration killing 50% of cells) (DU-145): 1950 nM
- TGI (DU-145; read-out: pTGI (converted)): 1050 nM
- GI50 (MCF7): 955 nM
- CC50 (MCF7; [1]): > 34700 nM
- TGI (MCF7; read-out: pTGI): > 34700 nM
- GI50 (MDA-MB-231): 1480 nM
- LC50 (MDA-MB-231): > 34700 nM
- TGI (MDA-MB-231; read-out: pTGI (converted)): 7940 nM
- GI50 (BT-549): 676 nM
- LC50 (BT-549): 5130 nM
- TGI (BT-549; read-out: pTGI (converted)): 1660 nM
- GI50 (T47D): 1000 nM
- LC50 (T47D): > 34700 nM
- TGI (T47D; read-out: pTGI (converted)): 2950 nM
- GI50 (MDA-MB-468): 1700 nM
- CC50 (MDA-MB-468; [1]): > 34700 nM
- TGI (MDA-MB-468; read-out: pTGI (converted)): 12300 nM
